From ChEMBL document CHEMBL1649406, “Synthesis and anti-mycobacterial activities of triazoloquinolones” (Eur J Med Chem, 2011)
Converted amounts (≈) assume the structure as drawn.

System: Mycobacterium tuberculosis
Assay: Antimycobacterial activity against Mycobacterium bovis BCG after 7 days by broth microdilution method
Assay type: functional
Settings: variant bovis BCG, 168 h
Outline: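 Strains were pre-grown in Middlebrook 7H11 with OADC. The microdilution assay ran in sealed 96-well plates at 37 °C and was read after 72 h for M. smegmatis mc²155 and after 7 days for M. bovis BCG.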

Compound	MIC [µg/mL]
CCOC(=O)c1cn(C)c2c(ccc3c2nnn3Cc2ccccc2)c1=O	64 (≈ 177 µM)
CCCCn1cc(C(=O)O)c(=O)c2ccc3c(nnn3Cc3ccccc3)c21	64 (≈ 170 µM)
CC[C@@H](CO)NCCN[C@@H](CC)CO [ETHAMBUTOL]	2 (≈ 9.79 µM)
Cn1nnc2c3c(ccc21)c(=O)c(C(=O)O)cn3CC1CCC1	16 (≈ 51.2 µM)
C=CCn1cc(C(=O)OCC)c(=O)c2ccc3c(nnn3Cc3ccccc3)c21	64 (≈ 165 µM)
Cn1cc(C(=O)O)c(=O)c2ccc3c(nnn3Cc3ccccc3)c21	4 (≈ 12 µM)
CCOC(=O)c1cn(CC)c2c(ccc3c2nnn3Cc2ccccc2)c1=O	> 128
C=CCn1cc(C(=O)O)c(=O)c2ccc3c(nnn3Cc3ccccc3)c21	8 (≈ 22.2 µM)
CCOC(=O)c1cn(CC2CC2)c2c(ccc3c2nnn3C)c1=O	64 (≈ 196 µM)
CCn1cc(C(=O)O)c(=O)c2ccc3c(nnn3Cc3ccccc3)c21	16 (≈ 45.9 µM)
C=C(C)Cn1cc(C(=O)OCC)c(=O)c2ccc3c(nnn3C)c21	> 128
CCCCn1cc(C(=O)OCC)c(=O)c2ccc3c(nnn3Cc3ccccc3)c21	64 (≈ 158 µM)
CCOC(=O)c1cn(CC2CCC2)c2c(ccc3c2nnn3C)c1=O	64 (≈ 188 µM)
CCOC(=O)c1cn(C(C)(C)C)c2c(ccc3c2nnn3C)c1=O	8 (≈ 24.4 µM)
Cn1cc(C(=O)O)c(=O)c2ccc3c(nnn3C)c21	4 (≈ 15.5 µM)
Cn1nnc2c3c(ccc21)c(=O)c(C(=O)O)cn3CC1CC1	16 (≈ 53.6 µM)
O=C(O)c1cn(C2CC2)c2cc(N3CCNCC3)c(F)cc2c1=O [CIPROFLOXACIN]	0.25 (≈ 0.754 µM)
Cn1nnc2c3c(ccc21)c(=O)c(C(=O)O)cn3C(C)(C)C	16 (≈ 53.3 µM)
C=C(C)Cn1cc(C(=O)O)c(=O)c2ccc3c(nnn3C)c21	32 (≈ 107 µM)
